Measurements as given in ChEMBL document CHEMBL4014336 (J Med Chem, 2017).
≈ marks a conversion by molar mass, not a printed value.

Columns and labels:
[1] = Volume of distribution at steady state in cynomolgus monkey at 1 mg/kg, iv; assay type: ADME, organism-based, Macaca fascicularis; details: in vivo, read-out: Vdss
Cytochrome P450 2A6 = Cytochrome P450 2A6 (Homo sapiens, UniProt P11509); assay: Inhibition of CYP2A6 (unknown origin); assay type: ADME
[2] = Half life in human liver microsomes; assay type: ADME, microsome
Method in brief: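 Human liver microsome incubation; parent half-life determined.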

[3] = MRT in cynomolgus monkey at 1 mg/kg, iv; assay type: ADME, organism-based, Macaca fascicularis; details: in vivo
Rattus norvegicus [4] = assay: Toxicity in rat assessed as plasma volume expansion at 300 mg/kg for 2 weeks; assay type: organism-based; details: in vivo, 336 h
Method in brief: (§1)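 Exploratory rat toxicology study lasting 2 weeks, with 300 mg/kg as the highest dose given. The study assessed hypokalemia, plasma volume expansion, hypertension and renal toxicity.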

Rattus norvegicus [5] = assay: Renal toxicity in rat at 300 mg/kg for 2 weeks; assay type: organism-based; details: in vivo, 336 h; method in brief: as §1
[6] = molecular target: 11-beta-hydroxysteroid dehydrogenase type 2 (Rattus norvegicus, UniProt P50233); assay: Inhibition of rat 11beta-HSD2
[7] = Oral bioavailability in dog at 2 mg/kg; assay type: ADME, organism-based, Canis lupus familiaris; details: in vivo
hERG = hERG (Homo sapiens, UniProt Q12809); assay: Inhibition of human ERG at 30 uM by patch clamp assay relative to control
Method in brief: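 hERG channel, patch clamp; percent inhibition at 30 μM.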

[8] = Aqueous solubility of the compound in pH 6.5 solution; assay type: physicochemical; details: pH 6.5, pH 6.5
Method in brief: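 Aqueous solubility measured at pH 6.5.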

Liver [9] = assay: Metabolic stability in human liver microsomes assessed as parent compound remaining after 10 mins; assay type: ADME, microsome; details: microsomes, 10 min
Method in brief: (§2)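 Parent compound remaining after a 10 min incubation with human, mouse or rat liver microsomes.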

[10] = MRT in dog at 1 mg/kg, iv; assay type: ADME, organism-based, Canis lupus familiaris; details: in vivo
[11] = Oral bioavailability in rat at 10 mg/kg; assay type: ADME, organism-based; details: in vivo
[12] = Apparent elimination half life in dog at 1 mg/kg, iv; assay type: ADME, organism-based, Canis lupus familiaris; details: in vivo, read-out: betat1/2(app) (converted)
Plasma [13] = assay: Drug uptake in po dosed non-fasting diet-induced obese mouse plasma after 3 hrs; assay type: ADME, organism-based; details: in vivo
Method in brief: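 Nonfasting diet-induced obese male mice, groups of n = 6 matched for body weight. Tail bleed at −60 min, then oral dosing with vehicle (0.5% Methocel, 0.1% Tween 80 in water) or drug. DHC 10 mg/kg given orally 60 min later. Bleeds at 30, 60 and 120 min after DHC. Plasma corticosterone measured by enzyme immunosorbent assay. Drug levels measured in terminal bleed samples.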

Plasma [14] = assay: Drug metabolism in rat plasma assessed as ketone A formation at […], iv; assay type: ADME, organism-based; details: in vivo
Rattus norvegicus [15] = assay: MRT in rat at […], iv; assay type: ADME, organism-based; details: in vivo
Cytochrome P450 1A2 = Cytochrome P450 1A2 (Homo sapiens, UniProt P05177); assay: Inhibition of CYP1A2 (unknown origin); assay type: ADME
[16] = Volume of distribution at steady state in dog at 1 mg/kg, iv; assay type: ADME, organism-based, Canis lupus familiaris; details: in vivo, read-out: Vdss
Rattus norvegicus [17] = assay: Toxicity in rat assessed as hypertension at 300 mg/kg for 2 weeks; assay type: organism-based; details: in vivo, 336 h; method in brief: as §1
[18] = Protein binding in mouse plasma; assay type: ADME, cell-free; details: read-out: PPB (converted)
in vivo [19] = details: mouse, liver / plasma, iv, 5 mg/kg
[20] = molecular target: 11-beta-hydroxysteroid dehydrogenase 1 (Rattus norvegicus, UniProt P16232); assay: Inhibition of rat 11beta-HSD1
[21] = AUC (0 to 24 hrs) in dog at 1 mg/kg, iv; assay type: ADME, organism-based, Canis lupus familiaris; set-up: time < 24 hr, dose 1 mg/kg, route intravenous; details: in vivo
[22] = Protein binding in cynomolgus monkey plasma; assay type: ADME, cell-free, Macaca fascicularis; details: read-out: PPB (converted)
Liver [23] = assay: Metabolic stability in rat liver microsomes assessed as parent compound remaining after 10 mins; assay type: ADME, microsome; details: microsomes, 10 min; method in brief: as §2
[24] = molecular target: 11-beta-hydroxysteroid dehydrogenase 1 (Mus musculus, UniProt P50172); assay: Inhibition of 11beta-HSD1 in mouse 3T3L1 cells; assay type: cell-based
Method in brief: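 Mouse adipocyte-like 3T3-L1 cell line, not genetically manipulated, so that inhibition acts on the cells' native mouse 11β-HSD1 activity.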

in vivo [25] = details: mouse, adipose tissue / plasma, iv, 5 mg/kg
[26] = Metabolic stability in dog liver microsomes assessed as UGT-mediated glucuronidation of compound by measuring half life in presence of UDPGA; assay type: ADME, Canis lupus familiaris
Method in brief: (§3)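 Liver microsomal glucuronidation incubations in the presence of UDPGA; parent half-life determined.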

[27] = Total plasma clearance in dog at 1 mg/kg, iv; assay type: ADME, organism-based, Canis lupus familiaris
[28] = Total plasma clearance in cynomolgus monkey at 1 mg/kg, iv; assay type: ADME, organism-based, Macaca fascicularis
Cytochrome P450 2D6 = Cytochrome P450 2D6 (Homo sapiens, UniProt P10635); assay: Inhibition of CYP2D6 (unknown origin); assay type: ADME
Cytochrome P450 2C19 = Cytochrome P450 2C19 (Homo sapiens, UniProt P33261); assay: Inhibition of CYP2C19 (unknown origin); assay type: ADME
Cynomolgus monkey [29] = assay: In vivo inhibition of 11beta-HSD1 in non-fasting diet-induced obese cynomolgus monkey assessed as decrease in corticosterone excursion in plasma pretreated via oral gavage for 30 mins followed by DHC administration measured up to 60 mins by enzyme immunosorbent assay; assay type: functional; details: Macaca fascicularis
Method in brief: (§4)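 Cynomolgus monkeys given test compound at a predetermined time before the experiment, chosen from its pharmacokinetics. Substrate DHC (rodent substrate, used in place of cortisone) given afterwards. Blood sampled at various times. Design otherwise similar to the mouse DHC challenge.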

[30] = Metabolic stability in rat liver microsomes assessed as UGT-mediated glucuronidation of compound by measuring half life in presence of UDPGA; assay type: ADME; method in brief: as §3
Rattus norvegicus [31] = assay: Volume of distribution at steady state in rat at […], iv; assay type: ADME, organism-based; details: in vivo
[32] = Oral bioavailability in mouse at 10 mg/kg; assay type: ADME, organism-based; details: in vivo
Cytochrome P450 2C9 = Cytochrome P450 2C9 (Homo sapiens, UniProt P11712); assay: Inhibition of CYP2C9 (unknown origin); assay type: ADME
[33] = Protein binding in rat plasma; assay type: ADME, cell-free; details: read-out: PPB (converted)
Plasma [34] = assay: Drug metabolism in cynomolgus monkey plasma assessed as ketone A formation at 1 mg/kg, iv; assay type: ADME, organism-based, Macaca fascicularis; details: in vivo
[35] = Permeability from basolateral to apical side in human Caco2 cells; assay type: ADME, cell-based; details: Caco-2, read-out: permeability
[36] = Tmax in non-fasting diet-induced obese cynomolgus monkey administered via oral gavage; assay type: ADME, Macaca fascicularis; details: in vivo
[37] = Apparent elimination half life in cynomolgus monkey at 1 mg/kg, iv; assay type: ADME, organism-based, Macaca fascicularis; details: in vivo, read-out: betat1/2(app) (converted)
Cynomolgus monkey [38] = assay: In vivo inhibition of 11beta-HSD1 in non-fasting diet-induced obese cynomolgus monkey assessed as plasma concentration required to show decrease in corticosterone excursion pretreated via oral gavage for 30 mins followed by DHC administration measured up to 60 mins by enzyme immunosorbent assay; assay type: functional, organism-based; details: Macaca fascicularis; method in brief: as §4
Cytochrome P450 2C8 = Cytochrome P450 2C8 (Homo sapiens, UniProt P10632); assay: Inhibition of CYP2C8 (unknown origin); assay type: ADME
Cynomolgus monkey [39] = assay: Toxicity in cynomolgus monkey assessed as HPA axis activation by measuring cortisol level at 1 to 10 mg/kg for 7 days; assay type: organism-based, Macaca fascicularis; details: in vivo, 168 h
[40] = AUC (0 to 24 hrs) in mouse at 5 mg/kg, iv; assay type: ADME, organism-based; set-up: time < 24 hr, dose 5 mg/kg, route intravenous; details: in vivo
Cytochrome P450 2B6 = Cytochrome P450 2B6 (Homo sapiens, UniProt P20813); assay: Inhibition of CYP2B6 (unknown origin); assay type: ADME
in vivo [41] = details: mouse, brain / plasma, iv, 5 mg/kg
[42] = Protein binding in dog plasma; assay type: ADME, cell-free, Canis lupus familiaris; details: read-out: PPB (converted)

Sequence of Cytochrome P450 2A6 (P11509 whole entry): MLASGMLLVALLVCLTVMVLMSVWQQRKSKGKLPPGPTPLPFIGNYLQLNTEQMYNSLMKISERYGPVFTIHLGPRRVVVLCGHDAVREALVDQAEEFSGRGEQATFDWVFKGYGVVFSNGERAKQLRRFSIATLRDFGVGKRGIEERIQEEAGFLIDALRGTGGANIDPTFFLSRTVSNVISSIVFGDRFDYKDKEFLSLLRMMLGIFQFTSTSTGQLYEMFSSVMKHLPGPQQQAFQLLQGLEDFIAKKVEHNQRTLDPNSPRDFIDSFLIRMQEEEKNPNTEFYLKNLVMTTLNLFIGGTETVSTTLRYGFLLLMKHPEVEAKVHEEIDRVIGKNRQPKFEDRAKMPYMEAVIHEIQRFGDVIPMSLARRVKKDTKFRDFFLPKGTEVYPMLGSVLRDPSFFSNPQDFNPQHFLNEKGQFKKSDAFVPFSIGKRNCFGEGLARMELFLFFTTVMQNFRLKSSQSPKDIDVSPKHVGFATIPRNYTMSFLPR
Sequence of Cytochrome P450 2C19 (P33261 whole entry): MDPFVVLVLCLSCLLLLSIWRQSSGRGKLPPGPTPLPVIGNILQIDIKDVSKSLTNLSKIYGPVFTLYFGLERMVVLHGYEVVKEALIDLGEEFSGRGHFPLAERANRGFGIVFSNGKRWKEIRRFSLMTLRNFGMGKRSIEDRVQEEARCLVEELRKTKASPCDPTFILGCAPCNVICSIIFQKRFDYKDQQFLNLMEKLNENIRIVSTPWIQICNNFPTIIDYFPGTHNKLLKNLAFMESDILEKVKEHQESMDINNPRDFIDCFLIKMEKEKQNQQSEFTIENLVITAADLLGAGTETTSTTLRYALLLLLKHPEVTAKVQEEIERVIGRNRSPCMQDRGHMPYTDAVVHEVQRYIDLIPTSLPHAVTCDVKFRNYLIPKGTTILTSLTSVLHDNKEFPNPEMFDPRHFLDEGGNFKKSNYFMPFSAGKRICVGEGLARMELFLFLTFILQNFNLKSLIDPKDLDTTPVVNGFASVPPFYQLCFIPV
Sequence of Cytochrome P450 1A2 (P05177 whole entry): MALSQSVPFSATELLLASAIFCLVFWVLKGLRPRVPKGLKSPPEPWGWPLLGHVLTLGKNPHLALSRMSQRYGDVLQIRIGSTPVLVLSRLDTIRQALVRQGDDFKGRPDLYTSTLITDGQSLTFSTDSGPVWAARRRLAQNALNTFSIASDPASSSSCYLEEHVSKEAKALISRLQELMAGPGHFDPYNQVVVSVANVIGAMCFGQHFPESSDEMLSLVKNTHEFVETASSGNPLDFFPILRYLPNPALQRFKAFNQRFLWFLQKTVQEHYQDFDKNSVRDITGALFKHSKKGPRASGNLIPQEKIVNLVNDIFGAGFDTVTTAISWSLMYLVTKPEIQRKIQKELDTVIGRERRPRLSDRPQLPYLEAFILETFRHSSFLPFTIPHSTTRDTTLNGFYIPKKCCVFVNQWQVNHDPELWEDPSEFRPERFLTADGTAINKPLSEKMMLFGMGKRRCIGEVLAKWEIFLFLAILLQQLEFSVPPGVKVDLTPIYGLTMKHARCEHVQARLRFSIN
Sequence of 11-beta-hydroxysteroid dehydrogenase 1 (Rattus norvegicus, UniProt P16232) (P16232 whole entry): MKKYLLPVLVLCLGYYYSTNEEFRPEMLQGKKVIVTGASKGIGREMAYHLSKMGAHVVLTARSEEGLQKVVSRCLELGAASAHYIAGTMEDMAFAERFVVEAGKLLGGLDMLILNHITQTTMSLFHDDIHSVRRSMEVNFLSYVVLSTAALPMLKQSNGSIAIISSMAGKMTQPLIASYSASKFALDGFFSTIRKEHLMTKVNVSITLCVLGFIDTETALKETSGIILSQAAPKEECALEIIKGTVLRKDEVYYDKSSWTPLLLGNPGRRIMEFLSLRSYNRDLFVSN
Sequence of hERG (Q12809 whole entry): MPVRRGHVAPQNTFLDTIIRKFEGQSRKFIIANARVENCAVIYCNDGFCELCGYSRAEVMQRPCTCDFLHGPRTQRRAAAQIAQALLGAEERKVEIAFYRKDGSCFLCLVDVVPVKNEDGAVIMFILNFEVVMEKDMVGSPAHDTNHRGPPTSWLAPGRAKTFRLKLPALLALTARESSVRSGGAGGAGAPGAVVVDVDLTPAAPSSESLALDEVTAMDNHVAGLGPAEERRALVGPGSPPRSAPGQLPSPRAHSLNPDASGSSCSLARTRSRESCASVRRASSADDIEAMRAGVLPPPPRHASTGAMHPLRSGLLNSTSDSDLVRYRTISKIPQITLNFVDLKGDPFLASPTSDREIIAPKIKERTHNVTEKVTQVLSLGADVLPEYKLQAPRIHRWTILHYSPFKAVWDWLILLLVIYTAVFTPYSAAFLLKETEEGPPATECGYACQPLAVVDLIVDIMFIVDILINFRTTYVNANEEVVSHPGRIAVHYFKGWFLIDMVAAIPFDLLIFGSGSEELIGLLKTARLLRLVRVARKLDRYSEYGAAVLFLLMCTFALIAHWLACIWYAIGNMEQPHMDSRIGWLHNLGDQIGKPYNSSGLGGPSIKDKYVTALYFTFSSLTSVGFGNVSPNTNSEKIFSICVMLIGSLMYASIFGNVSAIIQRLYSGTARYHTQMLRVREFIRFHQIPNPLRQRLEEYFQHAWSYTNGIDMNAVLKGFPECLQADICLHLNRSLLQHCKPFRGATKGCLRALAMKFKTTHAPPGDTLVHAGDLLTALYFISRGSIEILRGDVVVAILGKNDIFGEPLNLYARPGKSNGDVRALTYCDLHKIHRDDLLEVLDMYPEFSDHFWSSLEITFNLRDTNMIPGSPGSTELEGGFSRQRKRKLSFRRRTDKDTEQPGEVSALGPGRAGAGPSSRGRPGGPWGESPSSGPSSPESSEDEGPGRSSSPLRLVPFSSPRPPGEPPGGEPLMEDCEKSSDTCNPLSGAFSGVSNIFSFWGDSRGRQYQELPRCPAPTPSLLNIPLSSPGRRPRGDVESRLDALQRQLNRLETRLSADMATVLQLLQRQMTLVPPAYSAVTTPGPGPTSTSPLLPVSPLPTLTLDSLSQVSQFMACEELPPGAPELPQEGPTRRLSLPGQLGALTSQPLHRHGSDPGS
Sequence of 11-beta-hydroxysteroid dehydrogenase type 2 (P50233 whole entry): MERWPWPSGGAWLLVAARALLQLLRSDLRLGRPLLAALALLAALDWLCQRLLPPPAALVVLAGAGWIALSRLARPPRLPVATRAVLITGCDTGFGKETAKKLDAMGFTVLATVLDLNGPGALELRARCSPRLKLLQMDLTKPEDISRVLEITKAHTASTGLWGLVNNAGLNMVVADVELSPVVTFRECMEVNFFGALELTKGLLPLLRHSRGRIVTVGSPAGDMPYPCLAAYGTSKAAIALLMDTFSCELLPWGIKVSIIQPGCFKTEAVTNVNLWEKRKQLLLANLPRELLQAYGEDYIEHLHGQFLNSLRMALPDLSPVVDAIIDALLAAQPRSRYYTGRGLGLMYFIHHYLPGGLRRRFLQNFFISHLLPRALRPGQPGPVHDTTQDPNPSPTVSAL
Sequence of 11-beta-hydroxysteroid dehydrogenase 1 (Mus musculus, UniProt P50172) (P50172 whole entry): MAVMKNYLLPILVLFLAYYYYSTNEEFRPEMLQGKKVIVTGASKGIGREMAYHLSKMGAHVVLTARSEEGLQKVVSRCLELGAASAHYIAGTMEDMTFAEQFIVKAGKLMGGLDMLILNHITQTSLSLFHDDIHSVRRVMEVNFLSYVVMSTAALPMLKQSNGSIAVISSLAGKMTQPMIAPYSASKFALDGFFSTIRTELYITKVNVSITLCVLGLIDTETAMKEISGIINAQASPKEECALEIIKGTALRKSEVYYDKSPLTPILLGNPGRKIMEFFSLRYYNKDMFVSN
Sequence of Cytochrome P450 2B6 (P20813 whole entry): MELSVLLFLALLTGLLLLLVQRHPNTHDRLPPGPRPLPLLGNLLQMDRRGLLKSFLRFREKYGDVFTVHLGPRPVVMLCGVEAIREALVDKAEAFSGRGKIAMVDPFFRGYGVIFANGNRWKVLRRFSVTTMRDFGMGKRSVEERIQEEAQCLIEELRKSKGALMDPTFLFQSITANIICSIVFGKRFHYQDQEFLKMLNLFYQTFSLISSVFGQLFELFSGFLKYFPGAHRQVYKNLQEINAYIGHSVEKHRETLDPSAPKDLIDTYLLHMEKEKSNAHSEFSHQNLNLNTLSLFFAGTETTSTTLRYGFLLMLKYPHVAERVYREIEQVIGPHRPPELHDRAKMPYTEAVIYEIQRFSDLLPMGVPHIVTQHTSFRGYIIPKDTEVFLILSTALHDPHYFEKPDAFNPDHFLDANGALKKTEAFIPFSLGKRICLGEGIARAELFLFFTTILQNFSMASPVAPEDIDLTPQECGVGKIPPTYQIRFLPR
Sequence of Cytochrome P450 2D6 (P10635 whole entry): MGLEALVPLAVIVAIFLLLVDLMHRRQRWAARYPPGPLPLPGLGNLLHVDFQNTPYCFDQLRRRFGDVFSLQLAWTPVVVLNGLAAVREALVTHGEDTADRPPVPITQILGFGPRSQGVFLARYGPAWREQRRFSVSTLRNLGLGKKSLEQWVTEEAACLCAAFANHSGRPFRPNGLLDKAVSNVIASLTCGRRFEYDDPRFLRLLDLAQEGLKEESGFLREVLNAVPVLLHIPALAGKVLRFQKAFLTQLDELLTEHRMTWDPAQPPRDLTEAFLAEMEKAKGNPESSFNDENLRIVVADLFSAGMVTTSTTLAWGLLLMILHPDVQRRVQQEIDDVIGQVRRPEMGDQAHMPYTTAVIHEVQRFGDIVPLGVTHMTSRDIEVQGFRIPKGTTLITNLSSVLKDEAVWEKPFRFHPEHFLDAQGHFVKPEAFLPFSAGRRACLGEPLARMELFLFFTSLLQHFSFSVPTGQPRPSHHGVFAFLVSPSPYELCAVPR

For `O=C(CC1(c2ccccc2)C2CC3CC1CC(C2)C3O)N1CC(O)C1` (stereo in doubt; form 2), the Vd [1] was 4.2 L/kg, the IC50 (Cytochrome P450 2A6) was > 40 µM and the half-life [2] was 2.02 h. The MRT [3] was 3.3 h, the Activity (Rattus norvegicus [4]) was “Non-Toxic” and the Activity (Rattus norvegicus [5]) was “Non-Toxic”. It also gave an IC50 [6] of 3.5 µM, a bioavailability [7] of 72% and an inhibition at 30 µM (hERG) of 10%. For the same compound, the solubility [8] was 1800 µg/mL (≈ 5.27 mM), the Stability (Liver [9]) was 91% and the MRT [10] was 3.5 h. For the same compound, the bioavailability [11] was 20%, the half-life [12] was 7.4 h and the Drug uptake (Plasma [13]) was “Dose-dependent effect”. The Drug metabolism (Plasma [14]) was “Metabolite_Detected”, the MRT (Rattus norvegicus [15]) was 1.3 h and the IC50 (Cytochrome P450 1A2) was > 40 µM. The Vd [16] was 3 L/kg, the Activity (Rattus norvegicus [17]) was “Non-Toxic” and the fraction unbound [18] was 0.37. It also gave a Kp (in vivo [19]) of 1 to 56, an IC50 [20] of 0.5 µM and an AUC(0-t) at 24 h [21] of 4.6 µM·h. The fraction unbound [22] was 0.32, the Stability (Liver [23]) was 67% and the IC50 [24] was 0.0286 µM. The Kp (in vivo [25]) was 0.15, the half-life [26] was > 3.33 h and the clearance [27] was 11 mL/min/kg. The clearance [28] was 21.2 mL/min/kg, the IC50 (Cytochrome P450 2D6) was > 40 µM and the IC50 (Cytochrome P450 2C19) was > 40 µM. It also gave an ED50 (Cynomolgus monkey [29]) of 0.12 mg/kg, a half-life [30] of 0.783 h and a Vdss (Rattus norvegicus [31]) of 0.5 L/kg. For the same compound, the bioavailability [32] was 56%, the IC50 (Cytochrome P450 2C9) was > 40 µM and the fraction unbound [33] was 0.35. For the same compound, the Drug metabolism (Plasma [34]) was “Metabolite_Detected”, the Papp B→A [35] was 28.5 ×10⁻⁶ cm/s and the Tmax [36] was 0.5 h. The half-life [37] was 6 h, the EC50 (Cynomolgus monkey [38]) was 0.075 µM and the IC50 (Cytochrome P450 2C8) was > 40 µM. For the same compound, the Activity (Cynomolgus monkey [39]) was “Non-Toxic”, the AUC(0-t) at 24 h [40] was 5 µM·h and the IC50 (Cytochrome P450 2B6) was > 40 µM. For the same compound, the Kp (in vivo [41]) was < 0.1 and the fraction unbound [42] was 0.43.
